ChEMBL document CHEMBL3272308, “Pharmacological effects of introducing a double bond into a binding site of oxytocin. Analogues with L-3,4-dehydroproline in position 7” (1977)
*1 amine or outer side, *2 acyl side, *3 side chain or, on linkers, in order; H or OH if unused. Where a SMILES comes first, the peptide text is derived from it. Bridges are numbered along the chain shown (N, C = ends). [ ]: non-standard residue; d: D form. X1 = O=C([C@H](O)CS[*:2])[*:1]; ΔPro = O=C(O)[C@@H]1C=CCN1

Columns and labels:
Rattus norvegicus [1] = species on record: Rattus norvegicus; assay: Activity at uterotonic receptor in rat uterus assessed as uterotonic activity; assay type: tissue-based
How it was run: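 Isolated female rat uterine horn in the bathing fluid used for the oxytocic assay. Isometric contractions were recorded at a baseline tension of 1 g. Cumulative dose-response curves (van Rossum) were built by raising doses geometrically until a maximal response, alternating oxytocin and analogue on the same horn with return to baseline between runs. pD2 is the negative log of the concentration giving 50% of maximum.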

Rattus norvegicus [2] = species on record: Rattus norvegicus; assay: Antidiuretic activity in rat; assay type: functional, Urine
Gallus gallus = species on record: Gallus gallus; assay: Vasodepressor activity in fowl; assay type: functional
Rattus norvegicus [3] = species on record: Rattus norvegicus; assay: Pressor activity in rat; assay type: functional
Rattus norvegicus [4] = species on record: Rattus norvegicus; assay: Ratio of oxytocin to compound for antidiuretic activity in rat; assay type: functional, Urine

SMILES	Activity (Rattus norvegicus [1]) [U/mg]	Activity (Rattus norvegicus [2]) [U/mg]	Activity (Gallus gallus) [U/mg]	Activity (Rattus norvegicus [3]) [U/mg]	Ratio (Rattus norvegicus [4])
CC[C@H](C)[C@@H]1NC(=O)[C@H](Cc2ccc(O)cc2)NC(=O)[C@H](O)CSSC[C@@H](C(=O)N2CC=C[C@H]2C(=O)N[C@@H](CC(C)C)C(=O)NCC(N)=O)NC(=O)[C@H](CC(N)=O)NC(=O)[C@H](CCC(N)=O)NC1=O (YIQNC[ΔPro]LG-NH2; linker N-5 via X1)	880	76.7	1295	–	–
CC[C@H](C)[C@@H]1NC(=O)[C@H](Cc2ccc(O)cc2)NC(=O)[C@H](O)CSSC[C@@H](C(=O)N2CCC[C@H]2C(=O)N[C@@H](CC(C)C)C(=O)NCC(N)=O)NC(=O)[C@H](CC(N)=O)NC(=O)[C@H](CCC(N)=O)NC1=O (YIQNCPLG-NH2; linker N-5 via X1)	1280	16.6	1778	14.7	–
CC[C@H](C)[C@@H]1NC(=O)[C@H](Cc2ccc(O)cc2)NC(=O)CCSSC[C@H](C(=O)N2CCC[C@H]2C(=O)N[C@@H](CC(C)C)C(=O)NCC(N)=O)NC(=O)[C@H](CC(N)=O)NC(=O)[C@H](CCC(N)=O)NC1=O	803	–	–	–	–
CC[C@H](C)[C@@H]1NC(=O)[C@H](Cc2ccc(O)cc2)NC(=O)CCSSC[C@@H](C(=O)N2CCC[C@H]2C(=O)N[C@@H](CC(C)C)C(=O)NCC(N)=O)NC(=O)[C@H](CC(N)=O)NC(=O)[C@H](CCC(N)=O)NC1=O [DEMOXYTOCIN]	–	19	975	1.44	–
CC[C@H](C)[C@@H]1NC(=O)[C@H](Cc2ccc(O)cc2)NC(=O)[C@@H](N)CSSC[C@@H](C(=O)N2CCC[C@H]2C(=O)N[C@@H](CC(C)C)C(=O)NCC(N)=O)NC(=O)[C@H](CC(N)=O)NC(=O)[C@H](CCC(N)=O)NC1=O [OXYTOCIN]	546	2.7	507	3.1	–
CC[C@H](C)[C@@H]1NC(=O)[C@H](Cc2ccc(O)cc2)NC(=O)[C@@H](N)CSSC[C@@H](C(=O)N2CC=C[C@H]2C(=O)N[C@@H](CC(C)C)C(=O)NCC(N)=O)NC(=O)[C@H](CC(N)=O)NC(=O)[C@H](CCC(N)=O)NC1=O	1070	5.9	548	–	2
CC[C@H](C)[C@@H]1NC(=O)[C@H](Cc2ccc(O)cc2)NC(=O)CCSSC[C@@H](C(=O)N2CC=C[C@H]2C(=O)N[C@@H](CC(C)C)C(=O)NCC(N)=O)NC(=O)[C@H](CC(N)=O)NC(=O)[C@H](CCC(N)=O)NC1=O	1070	23.3	1008	–	–
